CHRM4 PAM – human M4 muscarinic receptor positive allosteric modulators, primary screen, CHO-K1 cells, Fluo-8 calcium fluorescence; Muscarinic acetylcholine receptor M4 (Homo sapiens), P08173; AID 624126, 2012; activation, % at 3 µM; CHO-K1 hM4/Gqi5, ACh EC20; 0% = ACh EC20, 100% = maximal ACh; 0.4% of 360,000 active;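 active = activation above its plate's cutoff, the mean activation of sample wells plus 3 SD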
Target sequence (P08173 whole entry, looked up): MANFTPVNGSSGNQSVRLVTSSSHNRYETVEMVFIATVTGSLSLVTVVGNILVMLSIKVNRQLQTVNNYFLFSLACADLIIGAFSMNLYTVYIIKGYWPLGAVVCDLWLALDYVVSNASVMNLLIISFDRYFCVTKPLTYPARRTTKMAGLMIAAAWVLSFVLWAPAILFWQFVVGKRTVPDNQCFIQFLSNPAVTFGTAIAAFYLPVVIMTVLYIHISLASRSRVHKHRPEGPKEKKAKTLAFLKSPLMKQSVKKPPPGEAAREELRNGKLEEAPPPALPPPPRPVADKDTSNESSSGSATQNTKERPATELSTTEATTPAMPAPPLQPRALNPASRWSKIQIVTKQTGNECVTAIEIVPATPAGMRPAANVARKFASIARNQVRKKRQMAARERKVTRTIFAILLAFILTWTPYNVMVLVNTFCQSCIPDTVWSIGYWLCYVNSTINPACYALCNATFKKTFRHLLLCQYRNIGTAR
M5 PAM – human M5 muscarinic receptor positive allosteric modulators, primary screen, CHO-K1 cells, Fluo-8 calcium fluorescence; 0.3% of 360,000 active; Muscarinic acetylcholine receptor M5 (Homo sapiens), P08912; CHO-K1 hM5, ACh EC20 PAM; 0% = ACh EC20, 100% = ACh EC100; activation, % at 3 µM;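 active = activation above the run cutoff, the mean activation of all test compounds plus 3 SD, cut at about 18% in these data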
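Probe or stimulus: acetylcholine, EC20 level; Assay system: human M5 receptor in CHO-K1 cells; Schedule: compound preincubation 140 s before EC20 acetylcholine addition; Technique: intracellular calcium via Fluo-8 fluorescence; Dosing: single-point, 3 µM nominal; Read-out basis: percent activation from peak-over-basal fluorescence ratio, scaled EC20-to-EC100 acetylcholine; Repeats: one well per compound, no replicates.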
CHRM5 agonist – human M5 muscarinic receptor agonists, primary screen, CHO-K1 cells, Fluo-8 calcium fluorescence. CHO-K1 hM5 cells; 0% DMSO wells, 100% maximal acetylcholine response. 0.19% of 360,000 active. Muscarinic acetylcholine receptor M5 (Homo sapiens), P08912. activation, % at 3 µM. AID 624037, 2012;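 active = activation above the run's mean over test compounds plus 3 SD, cut at about 23% in these data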;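 note: signal is peak over basal fluorescence ratio across the kinetic read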
CHRM4 agonist – human M4 muscarinic receptor agonists, primary screen, CHO-K1 cells, Fluo-8 calcium fluorescence. Muscarinic acetylcholine receptor M4 (Homo sapiens), P08173. CHO-K1 hM4/Gqi5; vehicle 0%, full acetylcholine response 100%. activation, % at 3 µM. 0.14% of 360,000 active;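 active = activation above the run mean over all test wells plus 3 SD, cut at about 32% in these data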;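 note: peak over basal fluorescence ratio per well then scaled between controls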
M4 antag – human M4 muscarinic receptor antagonists, primary screen, CHO cells, Fluo-8 calcium fluorescence; CHO-hM4 cells, ACh EC80; inhibition, % at 3 µM; 0.73% of 360,000 active; AID 624125, 2012;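 active = inhibition above its plate's cutoff, the mean inhibition of sample wells plus 3 SD, cut at about 27% in these data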
M5 antag – human M5 muscarinic receptor antagonists, primary screen, CHO cells, Fluo-8 calcium fluorescence; Muscarinic acetylcholine receptor M5 (Homo sapiens), P08912; CHO-hM5 cells, ACh EC80; inhibition, % at 3 µM; 0.59% of 360,000 active;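 active = inhibition above a per-plate cutoff, the mean of that plate's test compounds plus 3 SD, cut at about 27% in these data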
Large screens that a line does not name were inactive; ! = repeats disagree. Shown are actives, neighbours in structure and some others; about 1.8% of the full set was active somewhere.

O=C(/C=C/c1cccc(O)c1)c1cccnc1	none
Cc1cc(C)c2c(=O)n(CC(=O)Nc3ccc(Br)c(C)c3)sc2n1	none
CCOc1ccc(S(=O)(=O)Nc2cccc(C(=O)NCC(c3ccccc3)N(C)C)c2)cc1 (centres undefined)	none
Cc1ccsc1/C=C1/NC(=O)N(Cc2ccc(F)cc2)C1=O	none
CCOC(=O)[C@]12CCCC=C1N(Cc1cccc3ccccc13)C(=O)[C@H](CC(=O)N1CCCCC1)C2	none
CCCCn1nnnc1C(c1cccc2ccccc12)N1CCN(C/C=C/c2ccccc2)CC1 (centres undefined)	M4 antag 84, M5 antag 96
CC(C)C(O)(C#CCN1CCCCCC1)c1ccccc1 (centres undefined)	M4 antag 54, M5 antag 60
COc1ccc(OC)c(N2CC(O)(c3cccs3)[N+]3=C2SCCC3)c1 (centres undefined)	none
Cc1cccc(NC(=S)NC(=O)CCc2ccccc2)c1	none
CCOc1ccc(NS(=O)(=O)c2ccc(C(=O)NCc3ccccn3)cc2)cc1	CHRM5 agonist 32
Cn1c(SSc2ccc(-c3cccnc3)n2C)ccc1-c1cccnc1	none
COc1ccc(NS(=O)(=O)c2cc(C(=O)N3CCN(C/C=C/c4ccccc4)CC3)ccc2C)cc1	none
CCc1cccc(C)c1NC(=O)c1ccccc1	none
COc1ccc(/C=N/N=C2/NC(=O)C(CC(=O)O)S2)cc1OS(=O)(=O)c1ccccc1 (centres undefined)	none
Cc1nc2cc(C(=O)N3CCc4ccccc43)ccc2n1-c1ccc(F)c(F)c1	none
O=C1C(SCCO)=C(SCCO)C(=O)c2ccccc21	M4 antag 61.1, M5 antag 38.2
N=c1c2ccccc2nc2n1CCCCCCCCCCC2	CHRM4 agonist 34
CCN1CCN(C2=CC3=CC(=C(C#N)C#N)CCC3CC2)CC1 (centres undefined)	CHRM5 agonist 222, CHRM4 agonist 270, M4 antag 58, M5 antag 59
CC1(C(=O)NS(=O)(=O)c2ccccc2Cl)CCN1C(=O)CC1CCCC1 (centres undefined)	CHRM4 PAM 15.0
O=C1NC(=O)c2c(Br)c(Br)c(Br)c(Br)c21	none
O=C(Cc1ccccc1)Nc1ccc(N2CCN(Cc3ccccc3F)CC2)cc1	none
CCCc1ccc(-c2cc(NC(=O)CSc3nnc(N)s3)n(-c3ccccc3)n2)cc1	none
COc1cccc(N2CCN(C(=S)Nc3cc(C)cc(C)c3)CC2)c1	none
COc1ccc(C(O)(CCN2CCCCC2)C2CCCCC2)cc1 (centres undefined)	M4 antag 75, M5 antag 64
CCc1ccc(OCC(=O)Nc2ccncc2)cc1	none
CCn1cc([N+](=O)[O-])c(C(=O)N2CCCCCC2)n1	none
C=C1C2=C(C(=O)N1OC)[C@@H](O)[C@@](C)(O)[C@@H](CCCCC)O2	CHRM4 PAM 22
O=C(CSc1ccc(F)cc1)Nc1ccc(C2SCCS2)cc1	none
CCN(c1ccccc1)S(=O)(=O)c1cc(C(=O)O)ccc1C	CHRM4 PAM 17.3
Cc1cccc(C)c1-n1nnnc1C(c1ccccc1)N1CCN(C/C=C/c2ccccc2)CC1 (centres undefined)	M5 antag 31
COc1ccccc1C(CNC(=O)c1cccc(NS(=O)(=O)c2ccc(C)c(F)c2)c1)N(C)C (centres undefined)	M5 antag 66.2
COc1ccc(N2CCN(c3ccc(NC(=O)c4ccc5c(c4)OCO5)cc3C#N)CC2)cc1	CHRM4 PAM 28.9
CN(C)c1cc[n+](CC(=O)Nc2ccc(Oc3ccccc3)cc2)cc1	M4 antag 43
CC(=O)/C(C(=N)N1CCN(Cc2ccccc2)CC1)=C(\C)O	none
CCOc1ccc(N(CC(=O)NCCSCc2ccc(Cl)cc2)S(C)(=O)=O)cc1	none
CN(C)C(C)(C)C#CC(O)(c1ccccc1)c1ccccc1	M4 antag 53, M5 antag 83
Nc1nc(-c2ccc3c(c2)CCCC3)c(CC(=O)O)s1	M4 antag 29.1
CC(C)(C)C(O)(CC#CCN1CCCC1)c1ccccc1 (centres undefined)	M5 antag 34
CO/N=C/C(C#N)=C/c1ccc(OC)c(OC)c1	CHRM4 PAM 20
Cc1cc(NC(=O)CS(=O)(=O)c2ccc(Cl)cc2)no1	none
Nc1nc2ccccc2n1S(=O)(=O)c1ccc(Cl)cc1	M4 antag 52, M5 antag 40

Assay outcomes (PubChem)
